Screens (PubChem BioAssay)
In the library only some 4.1% were active in any assay of this set; here they are far more common.
KCNQ1 act: potentiates or activates the human KCNQ1 potassium channel. P51787. CHO-K1 KCNQ1, thallium flux FluxOR fluorescence; stronger effect = higher value. B-score at 10 µM. 0.35% of 310,000 active. AID 2648;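 active = fluorescence ratio B-score, a plate-corrected score, at least three library SD, with initial intensity B-score within 5 SD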
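assay system = KCNQ1-transfected CHO-K1 cells | medium = assay buffer with matched DMSO | probe or stimulus = depolarizing K+/Tl+ stimulus, K2SO4 and Tl2SO4 each 12.5 mM in 5x stock | dosing = single dose | incubation = dye 90 min, compound 20 min, room temperature | detection = kinetic FluxOR fluorescence, 10 s baseline plus 110 s post-stimulus | evaluation = ratio B score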
KCNQ1 inh: inhibitors of human KCNQ1 potassium channel; P51787; CHO-K1 KCNQ1, FluxOR thallium flux fluorescence; stronger effect = higher value; B-score at 10 µM; 1.3% of 310,000 active; AID 2642;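 active = compounds whose thallium flux B-score, printed positive for inhibition, exceeds three library SD while starting fluorescence stays within three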;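 also: channel opened by potassium depolarization with thallium stimulus after 20 min compound exposure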
hERG protect: shields human hERG channel from block by proarrhythmic agents; CHO-hERG, FluxOR thallium flux, dofetilide IC70 present; activation (rescue from dofetilide block), less the hit threshold, % at 10 µM; 0.51% of 310,000 active; AID 1511;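 active = activation above the mean of controls blocked by dofetilide plus 5 SD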;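 also: thallium influx through hERG after potassium depolarization seen as dye fluorescence rise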
Cl transport mod: modulates chloride dependent transport by human KCC2. Q9H2X9. AID 1456. 2.2% of 190,000 active. B-score of Tl+ flux slope (higher = more flux/activation; lower = inhibition) at 10 µM. KCC2 cells, thallium flux FluoZin-2 fluorescence;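 active = thallium flux slope and its plate-corrected score both differing from the plate sample mean at a set confidence after two filtering rounds, in either direction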;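 also: slope of fluorescence scaled to starting intensity during 10 to 20 s after thallium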
KCNK3 block: human KCNK3 channel inhibition, primary screen; O14649; CHO-KCNK3 thallium flux, FluxOR fluorescence; stronger effect = lower value; B-score at 10 µM; 0.84% of 340,000 active; AID 602410;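 active = B-score under library mean minus 4 SD, starting fluorescence ratio at most library mean plus 5 SD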;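 also: more negative B-score means stronger inhibition of thallium flux through KCNK3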
KCNK9 block: inhibitors of human KCNK9 two-pore domain potassium channel. Q9NPC2. HEK293 KCNK9, FluxOR thallium flux fluorescence; stronger effect = lower value. B-score at 10 µM. 1.2% of 310,000 active. AID 488922;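 active = ratio B-score over 3 SD below the library mean, with starting fluorescence within 5 SD of its mean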;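 also: negative B-score means less thallium flux so channel inhibition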
Target sequence (Q9NPC2 whole entry, looked up, the tested form may be a part): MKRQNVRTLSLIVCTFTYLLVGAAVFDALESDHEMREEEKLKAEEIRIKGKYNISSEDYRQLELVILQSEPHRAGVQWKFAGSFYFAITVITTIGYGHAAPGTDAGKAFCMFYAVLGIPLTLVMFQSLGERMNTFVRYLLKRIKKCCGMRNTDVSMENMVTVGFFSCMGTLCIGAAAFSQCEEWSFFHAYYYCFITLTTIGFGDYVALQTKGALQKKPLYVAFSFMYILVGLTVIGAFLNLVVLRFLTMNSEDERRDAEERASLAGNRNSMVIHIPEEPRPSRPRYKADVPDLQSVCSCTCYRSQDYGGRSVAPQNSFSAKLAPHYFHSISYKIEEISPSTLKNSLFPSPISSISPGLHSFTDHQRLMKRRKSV
Hits are given with their value; - = inactive; . = no result given.

SMILES	KCNQ1 act	KCNQ1 inh	hERG protect	Cl transport mod	KCNK3 block	KCNK9 block
Cc1cc(/C=N/NC(=O)C(=O)N2CCCC2)c(C)n1-c1cccc(Br)c1	-	-	-	.	-	-
COc1ccc(NC(=O)CSc2nnc(C3CC3)n2N)cc1	-	-	-	.	-	-
CCOC1=C/C(=C/c2c(N)n3nc(-c4ccccc4)sc3nc2=O)C=CC1=O	-	10	-	-	-	-
COc1ccc2[nH]cc(C(=O)CN(C)CCc3ccc(OC)c(OC)c3)c2c1	-	-	-	-	-	-
CCCCN(C)CC(O)Cn1cc(/C=C/C(=O)c2cccs2)c2ccccc21 (centres undefined)	-	8	-	-	-	-
Cc1ccnc2nc(C(=O)OCCOc3ccc(Cl)cc3)nn12	-	-	-	-	-	-
CCC/C(=N/NC(=O)c1csc(C)c1C)c1ccc(Cl)s1	-	-	-	3.71	-	-
CC(=O)/C(=N/Nc1ccccc1[N+](=O)[O-])N1CCCc2ccccc21	-	7	-	-	-	-7.1
Cc1ccc(C(=O)CC(=O)c2ccc(C)cc2O)cc1	-	-	11	.	-	-
O=C(NCc1nc2ccccc2[nH]1)c1ccc(S(=O)(=O)N2CCCC2)cc1	-	-	8.1	-	-	-
COc1ccc(CN(C(=O)CSc2nnc(-c3ccc(F)cc3)o2)c2ccc(F)cc2)cc1	-	-	-	-	-	-
NC(=NC(=O)c1cccc(C(F)(F)F)c1)c1ccc(C(F)(F)F)cn1	-	-	-	-	-	-7.02
Cc1nn(CCC#N)c2[nH]c(=O)cc(C(F)(F)F)c12	-	-	-	-	-	-
Cc1ccc(NC(=O)CN2C(=O)S/C(=C\c3cccn3-c3cccc(C(=O)O)c3)C2=O)c(C)c1	-	-	5.4	-	-	-
O=c1ccccn1Cc1c(F)cccc1Cl	-	-	5.2	.	-	-
CCNC(=S)Nc1nc2c(cc1C(=O)OCC)CCCC2	-	-	-	41	-	-
COCc1ccc(CN2CCC(C(=O)Nc3cccc(-c4cccc(Cl)c4)c3)CC2)o1	-	8	-	.	-	-
Cc1ccccc1NS(=O)(=O)c1cc(C(=O)N2CCc3ccccc3C2)ccc1C	-	-	-	.	-	-
COCCCn1c(=S)[nH]c2ncccc2c1=O	-	-	-	-	-	-
O=C(CC(=O)c1ccccc1O)c1cccc(F)c1	37	-	-	.	-	-
NS(=O)(=O)c1cccc(NC(=O)CSc2nc3ccccc3c(=O)n2Cc2ccco2)c1	.	.	.	.	-	.
Clc1nc(CN2CCOCC2)nc2sc3c(c12)CCC3	-	-	-	-	-	-
CC(C)c1ccc(CN(C(=O)/C=C/c2ccco2)C2CCS(=O)(=O)C2)cc1 (centres undefined)	-	-	-	-	-	-
COCc1cc(C)nc(OCC(=O)N/N=C/c2cccc(OC)c2)c1C#N	-	-	-	-	-	-
CC1(N2CCCCC2)CC2(O)C(=[N+]1[O-])CCC/C2=N\O (centres undefined)	8	-	-	-	-	-
SMILES	KCNQ1 act	KCNQ1 inh	hERG protect	Cl transport mod	KCNK3 block	KCNK9 block
Cc1ccc2c(c1)-c1cc(C)nn1C(c1ccc3c(c1)OCO3)N2 (centres undefined)	-	-	-	-	-	-7.6
COc1ccc(C2=NN(C(=O)CCCC(=O)O)C(c3cccs3)C2)cc1OC (centres undefined)	-	-	-	-	-	-
COc1ccc(-n2cnc3cc(N)ccc32)cc1	-	-	-	.	-	-
CCOC(=O)C1=C(C)N(c2ccccc2)C(=O)/C1=C\c1ccc(O)c(OC)c1	-	-	-	-	-	-6.8
O=C(CCc1ccccc1)Nc1nnc(-c2ccc3c(c2)CCCC3)o1	-	-	-	-	-	-
Cc1ccc(C2=NN(C(=O)CCCC(=O)O)C(c3ccc4c(c3)OCO4)C2)cc1 (centres undefined)	-	-	5.5	.	-	-
COc1ccc2nc(SCC(=O)NCC(F)(F)F)[nH]c2c1	-	-	5.2	-	-	-
C/C(=N\NC(=O)C1CC1)c1ccc(C)c(C)c1	-	-	-	.	-	-
C/C(=N\NC(=O)c1ccc(O)cc1)c1cccc(NC(=O)c2ccc(Cl)cc2)c1	-	-	-	.	-	-
Cc1ccc(/C=C2\Oc3c(ccc(O)c3CN3CCN(CCO)CC3)C2=O)cc1	-	11	-	-	-	-
COc1ccccc1CNCc1cccc(Oc2ccccc2)c1	8	-	-	-	-	-
O=C(CCNc1ccc(Cl)c(C(F)(F)F)c1)c1ccco1	-	-	-	-	-	-7.3
COC(=O)C1=NN(C(=O)c2cccc(Cl)c2)C(O)(C(C)(C)C)C1 (centres undefined)	.	.	.	51.4	-	.
CCOc1ccc(C(=O)NC(=S)N(Cc2ccccc2)Cc2ccccc2)cc1	75	-	27	.	-	-
CC1=Cc2ccccc2C(C#N)N1C(=O)c1ccccc1 (centres undefined)	-	-	-	-	-	-
CC(C)C1N=C(c2ccc3c(c2)OCO3)CC(c2ccccc2O)N1 (centres undefined)	-	-	-	-	-	-
N=C1/C(=C\c2ccc(-c3cccc(Cl)c3)o2)C(=O)N=C2SC=C(c3ccccc3)N12	8	-	-	-	-	-
O=C(Nc1cc(C(=O)N2CCN(c3ccccc3)CC2)ccc1Cl)c1cccs1	.	.	.	.	-	.
CC(C)(C)C(=O)Nc1cccc(OC(F)(F)C(F)Cl)c1 (centres undefined)	-	-	-	-	-	-7
Cc1[nH]c2ccc(F)cc2c1CCN(Cc1ccncc1)C(=S)Nc1ccc(F)cc1	-	-	-	-	-	-7.1
CCC(C)c1ccc(NC(=O)c2[nH]c(C)c(C(C)=O)c2C)cc1 (centres undefined)	-	-	-	.	-	-
O=C(COC(=O)C1C2CC3OC(=O)C1C3C2)Nc1ccc(Cl)cc1 (centres undefined)	17	-	12	.	-	-
CC(=O)NC1CC2CCCC(C1)N2S(=O)(=O)c1cccc(F)c1 (centres undefined)	-	-	-	-	-	-
CC(C)(C)OC(=O)N1Cc2ccccc2C[C@H]1C(=O)NCC(=O)NC1CCCC1	-	-	-	.	-	-
Cc1cccc(NCCC(=O)c2ccc([N+](=O)[O-])cc2)c1C	-	-	4.7	-	-	-
CC(NCC(O)COCCC12CC3CC(CC(C3)C1)C2)c1ccccc1 (centres undefined)	-	8	-	-	-	-
